# sEH act: soluble epoxide hydrolase (human) activation. purified human sEH enzymatic activity, activator screen. activation, % at 2 µM. hit rate 0.04% among 91,000; in the data active means activation above about 37%
# CD11b adhes enh: enhancers of human CD11b/CD18 binding to fibrinogen; AID 1499; activation, % at 10 µM; K562 CD11b/CD18 adhesion to fibrinogen, ATPlite luminescence; P05107+P11215; hit rate 0.07% among 93,000;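 active means 10 µM primary screen giving 50% or more activity, confirmed by 40% or more on retest at that dose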
# Target sequence (P05107 whole entry, looked up, other chains not shown): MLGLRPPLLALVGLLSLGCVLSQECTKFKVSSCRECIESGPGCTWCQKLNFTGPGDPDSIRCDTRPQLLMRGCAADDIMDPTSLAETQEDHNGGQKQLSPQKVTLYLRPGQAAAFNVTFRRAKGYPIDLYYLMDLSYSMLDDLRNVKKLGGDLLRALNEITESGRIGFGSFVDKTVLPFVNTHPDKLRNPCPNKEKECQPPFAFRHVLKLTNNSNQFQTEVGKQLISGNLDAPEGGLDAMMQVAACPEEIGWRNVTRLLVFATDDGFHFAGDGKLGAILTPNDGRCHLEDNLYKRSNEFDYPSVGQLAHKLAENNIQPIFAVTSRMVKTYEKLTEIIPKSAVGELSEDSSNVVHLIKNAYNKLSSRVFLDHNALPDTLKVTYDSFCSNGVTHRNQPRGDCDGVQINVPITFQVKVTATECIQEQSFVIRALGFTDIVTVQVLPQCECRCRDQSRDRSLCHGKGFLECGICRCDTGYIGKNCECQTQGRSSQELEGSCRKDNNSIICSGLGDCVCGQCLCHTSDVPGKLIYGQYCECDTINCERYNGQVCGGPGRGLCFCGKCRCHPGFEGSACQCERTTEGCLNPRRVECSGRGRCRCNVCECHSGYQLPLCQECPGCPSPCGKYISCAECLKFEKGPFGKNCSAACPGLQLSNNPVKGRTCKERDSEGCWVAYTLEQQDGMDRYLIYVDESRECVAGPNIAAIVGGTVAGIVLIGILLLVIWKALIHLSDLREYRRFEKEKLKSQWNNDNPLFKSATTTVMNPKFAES
# HIV Rev-RRE inh: disrupts HIV-1 Rev binding to RRE RNA; P05866; Rev peptide-RRE RNA binding, FRET; inhibition, % at 8 µM; hit rate 0.79% among 97,000;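 active means inhibition above the screen-wide mean plus 3 SD, cut at about 35% in these data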;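 further: 0% = median DMSO wells and 100% = median Neomycin B control wells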
#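 Test system: Cy5-tagged RRE RNA duplex with fluorescein-tagged Rev peptide | Read-out: % inhibition of FRET ratio versus controls | Probe or stimulus: Labelled Rev peptide | Incubation: 5 min RNA-compound premix plus 15 min binding step, 25 °C | Technique: FRET fluorescence readout | Benchmarks: DMSO low control, neomycin B high control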
# Smad3 inh: Smad3 (human) transcription factor binding inhibition | TR-FRET Smad3/Dy647-FoxH1 peptide binding, europium anti-His | inhibition, % at 25 µM | hit rate 0.29% among 88,000;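 active means compounds that reduce the energy-transfer binding signal between the protein and its labelled peptide by more than half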;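 further: 0% = Smad3 plus labelled peptide maximal FRET and 100% = peptide-only background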
# Mac1 fbg inh: blocks human CD11b/CD18 adhesion to fibrinogen; hit rate 0.54% among 93,000; K562 CD11b/CD18 adhesion to fibrinogen, ATPlite luminescence; Mn2+ added to activate the integrin; inhibition, % at 10 µM;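 active means primary inhibition of 50% or more at 10 µM, then 40% or more on retest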
# sEH inh: blocks human soluble epoxide hydrolase activity; recombinant human sEH enzymatic activity assay; inhibition, % at 2 µM; hit rate 0.34% among 91,000; AID 707; in the data active means inhibition above about 80%
# * hit, by the source's call; . = no result given; [ ] = dose if it differs, or a comment. Rows were chosen to be rich in hits. Some 1.6% of all compounds tested hit in one or more screens of this group.
SMILES,sEH act,CD11b adhes enh,HIV Rev-RRE inh,Smad3 inh,Mac1 fbg inh,sEH inh
Cc1ccc(C(=O)OC/C(O)=C(\C#N)c2nc3ccccc3[nH]2)cc1S(=O)(=O)N1CCOCC1,.,2,.,.,28,.
Clc1ccc(-c2noc(CSc3nnc(Cc4cccs4)n3-c3ccccc3)n2)cc1,.,-9,4,-17,69*,.
Cn1c(CN2CCCCC2)nc2cc(NC(=O)c3cccc(Br)c3)ccc21,-10,-4,15,1,59*,12
O=C(/C=C\Nc1ccccn1)c1ccccc1,-9,-4,7,-6,17,9
O=C(Nc1nnc(C2CC2)s1)c1ccc(Cl)c(S(=O)(=O)N2CCc3ccccc3C2)c1,.,-6,.,.,101,.
COc1ccc(-n2c(NC(=O)c3ccco3)c(C#N)c3nc4ccccc4nc32)cc1,12,12,37*,.,7,-14
C=CCNC(=O)c1onc(CSc2ccc(F)cc2)c1C(=O)NCCOC,-1,-6,4,.,60*,2
O=C(NCCSCc1ccco1)Nc1cccc(Cl)c1,-80,.,2,-10,.,80*
CCN(CC)S(=O)(=O)c1cccc2cc(C(=O)O)c(O)cc12,4,0,1,7,1,-5
CN(CCc1ccccn1)c1ccc2c(c1)C(=O)c1ccccc1-2,.,.,.,3,.,.
CCCCC(CC)Cn1c2nc3ccccc3nc2c2c(=N)oc(C)nc21 (configuration not stated),-2,12,37*,-7,4,5
CC(=O)N1CCN(c2ccccc2NC(=O)COc2ccc(Cl)cc2Cl)CC1,-16,0,5,9,7,20
CCOC(=O)c1sc2nc(CC(=O)OC)nc(NCc3ccco3)c2c1C,14,.,39*,1,.,-15
O=C(O)c1nnsc1COCc1ccccc1,.,.,.,-5,.,.
CCOC(=O)[C@@H](O)Cc1cnc2ccccc2n1,.,.,.,17,.,.
O=C(O)CNS(=O)(=O)c1ccc(Br)s1,.,6,.,3,-7,.
CCOC(=O)C1=C(CSc2nc(CC)c(C)cc2C#N)OC(N)=C(C#N)C1c1ccc(OC)cc1 (configuration not stated),0,.,24,3,.,3
c1c[nH]c(CN2CCOCC2)n1,.,.,.,-13,.,.
C=CCNc1nc2c(c(=O)n(C)c(=O)n2C)n1CC,13,.,5,-4,.,-14
COc1ccc2c(Cl)c(C(=O)N/N=C/c3c(C)[nH]c4ccccc34)sc2c1,.,50,.,.,-14,.
CC1=CC(=O)CC(C)(C)[C@]1(O)/C=C/C(C)=C/C(=O)O,.,.,.,2,.,.
COC(=O)c1ccccc1COn1c(=O)c(C)[n+]([O-])c2ccccc21,-12,-2,2,8,-8,15
Cc1ccc2[nH]c3c(c2c1)CN(C(=O)CN1CC(C)OC(C)C1)CC3 (configuration not stated),-8,4,61*,3,-30,11
CCOC(=O)N1CCC2(CC1)C(C#N)=C(N)Oc1n[nH]c(C)c12,1,-1,-6,-10,25,2
N#C/C(=C\c1ccc(N2CCCC2)c([N+](=O)[O-])c1)c1nc2ccccc2[nH]1,-5,113*,37*,.,3,6
SMILES,sEH act,CD11b adhes enh,HIV Rev-RRE inh,Smad3 inh,Mac1 fbg inh,sEH inh
Cc1cc(C(=O)CSc2nc3ccc(Cl)cc3[nH]2)c(C)n1CC1CCCO1 (configuration not stated),7,-6,2,-2,83*,-13
N#CC1=C(N)OC2=C(C(=O)CCC2)[C@]12C(=O)N(CC(N)=O)c1ccccc12,1,-2,10,13,-7,-2
Cc1ccc(OCCSCc2nc3ccccc3[nH]2)cc1,-4,.,8,.,.,6
Cc1cc([N+](=O)[O-])c(C)c(Br)c1C,.,.,.,-5,.,.
Cc1ccc(C2NC(=O)c3c(sc4c3CCN(C)C4)N2)s1 (configuration not stated),.,-2,75*,-25,-20,.
O=C(O)[C@@H]1[C@H](C(=O)NCc2cccnc2)[C@@H]2C=C[C@H]1O2,.,.,.,7,.,.
[O-][N+](CCO)(CCO)c1ncnc2nc[nH]c12,.,.,.,-13,.,.
Cn1nc(CC(=O)Nc2ccc3c(c2)OCCO3)c2ccccc2c1=O,.,-12,.,.,96*,.
